Results reported in article PMC3128788 (Nuclear medicine and biology, 2011).
Where “and” joins values, the source holds several entries; their conditions need not be identical. Equal entries are not always repeated.

What was measured:
[1] = molecular target: D2 dopamine receptors (transfected HEK cells) (Homo sapiens, UniProt P14416); experiment: Whole cell forskolin-dependent adenylyl cyclase inhibition assay, D2; assay type: cell-based; conditions: intrinsic activity
In short: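 Transfected HEK cells were prelabelled with 2,8-3H-adenine in serum-free medium for 75 min at 37 °C. They were then incubated with test compound in serum-free medium containing 0.1 mM 3-isobutyl-1-methylxanthine for 20 min at 37 °C. The reaction was stopped with a solution of 10% trichloroacetic acid and 1 mM cyclic AMP, and accumulated 3H-cyclic AMP was measured.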

[2] = molecular target: human D3 dopamine receptors expressed in HEK 293 cells (Homo sapiens, UniProt P35462); experiment: Dopamine receptor filtration binding assay, [125I]-IABN competition, D3; conditions: for D3 (Ki): mean Ki ± S.E.M., [125I]-IABN, HEK 293 membranes, unit printed in b5 only
Sequence of human D3 dopamine receptors expressed in HEK 293 cells (P35462 whole entry): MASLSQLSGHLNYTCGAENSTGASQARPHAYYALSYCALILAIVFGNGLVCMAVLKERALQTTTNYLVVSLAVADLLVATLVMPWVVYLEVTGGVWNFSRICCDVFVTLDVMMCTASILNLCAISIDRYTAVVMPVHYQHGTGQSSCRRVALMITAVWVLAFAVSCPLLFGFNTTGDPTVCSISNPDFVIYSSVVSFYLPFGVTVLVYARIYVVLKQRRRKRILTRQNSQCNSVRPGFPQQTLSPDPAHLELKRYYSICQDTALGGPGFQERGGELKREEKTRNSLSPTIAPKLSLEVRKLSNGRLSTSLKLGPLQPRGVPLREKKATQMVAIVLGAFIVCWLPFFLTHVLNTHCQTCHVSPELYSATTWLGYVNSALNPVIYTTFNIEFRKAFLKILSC

[3] = molecular target: D3 dopamine receptors (transfected HEK cells) (Homo sapiens, UniProt P35462); experiment: Whole cell forskolin-dependent adenylyl cyclase inhibition assay, D3; assay type: cell-based; conditions: for Functional classification at D3 dopamine receptors: compared to quinpirole; for %IA D3: intrinsic activity, compared to the full agonist quinpirole
Sequence of D3 dopamine receptors (transfected HEK cells) (P35462 whole entry): as above

Sequence of D2 dopamine receptors (transfected HEK cells) (P14416 whole entry): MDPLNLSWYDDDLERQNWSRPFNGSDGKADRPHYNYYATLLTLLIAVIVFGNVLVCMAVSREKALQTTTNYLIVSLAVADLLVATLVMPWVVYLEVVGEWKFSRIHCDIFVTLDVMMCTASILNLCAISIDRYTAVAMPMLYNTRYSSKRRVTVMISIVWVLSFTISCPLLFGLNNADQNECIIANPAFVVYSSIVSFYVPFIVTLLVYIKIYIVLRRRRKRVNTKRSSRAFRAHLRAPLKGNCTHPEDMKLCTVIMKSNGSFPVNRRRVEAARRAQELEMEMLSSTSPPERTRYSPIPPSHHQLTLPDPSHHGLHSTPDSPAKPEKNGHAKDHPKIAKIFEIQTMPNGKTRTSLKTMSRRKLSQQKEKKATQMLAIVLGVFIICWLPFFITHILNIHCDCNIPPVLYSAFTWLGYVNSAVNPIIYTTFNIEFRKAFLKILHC

| %IA D2 [1] [%] | D3 (Ki) [2] | Functional classification at D3 dopamine receptors [3] | D2:D3 selectivity ratio ([2]; selectivity for D3 versus D2 receptors) | %IA D3 [3] | Structure (SMILES) |
| --- | --- | --- | --- | --- | --- |
| 34 ± 3 | subnanomolar | weak partial agonist/antagonist |  |  | COc1ccccc1N1CCN(CCCCNC(=O)c2ccc(N(C)C)cc2)CC1 [Compound 6, 4-(dimethylamino)-N-(4-(4-(2-methoxyphenyl)piperazin-1-yl)butyl)benzamide] |
| 35 ± 1 | subnanomolar |  |  |  | COc1ccccc1N1CCN(CCCCNC(=O)c2ccc(CCF)cc2)CC1 [Compound 7, 4-(2-fluoroethyl)-N-(4-(4-(2-methoxyphenyl)piperazin-1-yl)butyl)benzamide] |
| 66.3 ± 1 | subnanomolar | partial agonist | 23 | 64.5 ± 8.3% and 64.5 ± 8% | CN(C)c1ccc(C(=O)NCCCCN2CCN(c3ccccc3OCCF)CC2)cc1 [Compound 8, 4-(dimethylamino)-N-(4-(4-(2-(2-fluoroethoxy)phenyl)piperazin-1-yl)butyl)benzamide] |
| 29.3 ± 7.3 |  | weak partial agonist |  | 34.4 ± 1.7% | O=C(NCCCCN1CCN(c2ccccc2OCCF)CC1)c1ccc(-c2ccsc2)cc1 [Compound 9, N-(4-(4-(2-(2-fluoroethoxy)phenyl)piperazin-1-yl)butyl)-4-(thiophen-3-yl)benzamide] |
